Experimental findings from article PMC4828293 (Bioorganic & medicinal chemistry, 2015) are described below.

Like-named read-outs stand apart in the source and are kept apart here.

Test [1] relates to SK-OV-3 (ovarian). Briefly: SRB cytotoxicity assay, SK-OV-3. The conditions noted are these: SK-OV-3, 48 h, read-out: GI50 (μM) SRB assay SK-OV-3. It counts as cell-based, human. In outline:
(§1)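 Serial dilutions of the test compound were added to the cells for 48 h. Cells were then fixed with trichloroacetic acid, washed, dried and stained with sulforhodamine B. The dye was solubilised and read at 540 nm, normalised to 630 nm.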

Test [2] deals with NCI-H460 (lung). Briefly: SRB cytotoxicity assay, NCI-H460. The format is cell-based, human. The note with it: NCI-H460, 48 h, read-out: GI50 (μM) SRB assay NCI-H460. In short, it runs like this: as §1
Test [3] relates to DU-145 (prostate). Kind of test: SRB cytotoxicity assay, DU-145. The note with it: DU-145, 48 h, read-out: GI50 (μM) SRB assay DU-145. The format is cell-based, human. In short, it runs like this:
as §1

Test [4] concerns tubulin. Kind of test: Inhibition of [3H]colchicine binding to tubulin. The conditions noted are these: 1.0 μM tubulin, 5.0 μM [3H]colchicine.

As to `COc1cc(C2=CCCCc3c2ccc(O)c3O)cc(OC)c1OC` [Compound 70, 9-(3′,4′,5′-Trimethoxyphenyl)-6,7-dihydro-5H-benzo[7]annulene-3,4-diol], the GI50 in test [1] (Homo sapiens) is 0.346 µM; in test [2] (Homo sapiens), 0.691 µM; in test [3] (Homo sapiens), 1.53 µM.

Regarding `COc1ccc2c(c1O)CCCCC2c1cc(OC)c(OC)c(OC)c1` (centres unmarked) [Compound 72, 2-Methoxy-5-(3′,4′,5′-trimethoxyphenyl)-6,7,8,9-tetrahydro-5H-benzo[7]annulen-1-ol], the figures for the “% Inhibition of colchicine binding ± SD” value in test [4] (1 μM inhibitor) and in test [4] (5 μM inhibitor) were 21 ± 0.9% and 67 ± 0.6%, respectively. Moreover, the GI50 in test [1] (Homo sapiens) came to 0.408 µM; in test [2] (Homo sapiens), 0.141 µM; in test [3] (Homo sapiens), 0.57 µM.

Turning to `COc1ccc(C2=CCCCc3cc(OC)ccc32)cc1` [Compound 37, 3-Methoxy-9-(4′-methoxyphenyl)-6,7-dihydro-5H-benzo[7]annulene], the GI50 was 40.7 µM in test [1] (Homo sapiens), 57.7 µM in test [2] (Homo sapiens) and 68.7 µM in test [3] (Homo sapiens).

As to `COc1ccc(C2=CCCCc3c2ccc(OC)c3OC)cc1` [Compound 36, 3,4-Dimethoxy-9-(4′-methoxyphenyl)-6,7-dihydro-5H-benzo[7]annulene], the GI50 in test [1] (Homo sapiens) is 20.5 µM; in test [2] (Homo sapiens), 33.4 µM; in test [3] (Homo sapiens), 48.3 µM.

Consider `COc1ccc2c(c1OC)CCCC=C2c1cc(C(F)(F)F)cc(C(F)(F)F)c1` [Compound 34, 9-(3′,5′-Bis(trifluoromethyl)phenyl)-3,4-dimethoxy-6,7-dihydro-5H-benzo[7]annulene], for which the GI50 is 31.1 µM in test [1] (Homo sapiens), 25.5 µM in test [2] (Homo sapiens) and 52.1 µM in test [3] (Homo sapiens).

Regarding `COc1ccc2c(c1OC)CCCC=C2c1ccc(OC)c(OC)c1OC` [Compound 61, 3,4-Dimethoxy-9-(2′,3′,4′-trimethoxyphenyl)-6,7-dihydro-5H-benzo[7]annulene], the GI50 in test [1] (Homo sapiens) was 6.96 µM; in test [2] (Homo sapiens), 10.5 µM; in test [3] (Homo sapiens), 26.2 µM.

For the molecule `CCCc1c(OC)ccc2c1CCCC=C2c1cc(OC)c(OC)c(OC)c1` [Compound 32, 3-Methoxy-4-propyl-9-(3′,4′,5′-trimethoxyphenyl)-6,7-dihydro-5H-benzo[7]annulene], the GI50 in test [1] (Homo sapiens) was 2.96 µM; in test [2] (Homo sapiens), 3.32 µM; in test [3] (Homo sapiens) it was 6.03 µM.

As for `COc1ccc2c(c1O)CCCC=C2c1ccc(OC)c(OC)c1OC` [Compound 71, 3-Methoxy-9-(2′,3, ′4′-trimethoxyphenyl)-6,7-dihydro-5H-benzo[7]annulen-4-ol], the GI50 came out at 3.53 µM in test [1] (average of n ≥ 3), 4.24 µM in test [2] (average of n ≥ 3) and 7.54 µM in test [3] (average of n ≥ 3).

With `COc1ccc2c(c1OP(=O)(O)O)CCCC=C2c1cc(C(F)(F)F)cc(C(F)(F)F)c1` [Compound 74, 9-(3′,5′-Bis(trifluoromethyl)phenyl)-3-methoxy-6,7-dihydro-5H-benzo[7]annulen-4-yl disodium phosphate], the GI50 stood at 17.2 µM in test [1] (average of n ≥ 3), 16.3 µM in test [2] (average of n ≥ 3) and 17.5 µM in test [3] (average of n ≥ 3).

With `Oc1ccc2c(c1O)CCCC=C2c1cc(C(F)(F)F)cc(C(F)(F)F)c1` [Compound 66, 9-(3′,5′-Bis(trifluoromethyl)phenyl)-6,7-dihydro-5H-benzo[7]annulene-3,4-diol], the GI50 in test [1] (Homo sapiens) stood at 16.8 µM; in test [2] (Homo sapiens), 25 µM; in test [3] (Homo sapiens), 21.8 µM.

For the molecule `COc1ccc2c(c1OC)CCCC=C2c1ccccc1` [Compound 28, 3,4-Dimethoxy-9-phenyl-6,7-dihydro-5H-benzo[7]annulene], the GI50 in test [1] (Homo sapiens) was found to be 32.7 µM; in test [2] (Homo sapiens), 37.5 µM; in test [3] (Homo sapiens) it was 89.3 µM.

Consider `COc1ccc(C2=CCCCc3c2ccc(OC)c3O)cc1` [Compound 67, 3-Methoxy-9-(4′-methoxyphenyl)-6,7-dihydro-5H-benzo[7]annulen-4-ol], for which the GI50 in test [1] (Homo sapiens) is 18.4 µM; in test [2] (Homo sapiens), 10.6 µM; in test [3] (Homo sapiens), 8.59 µM.
